Source: PubChem BioAssay
CaV13 FRET inh: Disruptors of the CACNA1D IQ motif to Ca2+-dependent inactivation inhibitor domain association, primary screening, Förster resonance energy transfer in intact living …. HEK cells, CFP/YFP FRET ICDI-IQ, plate reader, 10 min; percent FRET-ratio fall versus neutral wells. inhibition, % at 12.3 µM. hit rate 0.098% among 340,000. AID 743397;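 active = mean replicate inhibition of at least 30% and at least 1% of replicates passing that level; inconclusive = only one of the two criteria is met; inactive = neither criterion is met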;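 note: 0% = median of the neutral control wells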
F508del corr: F508del CFTR correction, initial screen, CFBE line, single point; hit rate 0.36% among 350,000; activity (quench increase), % at 7.58 µM; CFBE cells, YFP halide quenching; stimulated with forskolin plus potentiator P3; % fluorescence drop versus neutral controls;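 active = mean added fluorescence quench of at least 8% versus neutral control, with both replicates also reaching 8%; inconclusive = only one of the mean or replicate conditions met; inactive = mean below 8% and not both replicates reaching 8%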;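 note: cells transiently co-express mutant CFTR-F508del with the halide-sensitive YFP; corrector assay measuring rescue of mutant channel to the surface after 24 h compound exposure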
Ecoli rRNA inh: reduced GFP signal of wild-type E. coli, primary screen, bacterial rRNA inhibitor project, GFP/RFP fluorescence, OD600, single point. AID 720706, 2013. hit rate 1.6% among 350,000. E. coli WT GFP vs humanized-ribosome RFP mutants, 24 h; active compounds read low; DMSO median 0, no signal -100. GFP signal change (wild-type ribosome), % (test concentration not listed);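 active = significant combined selectivity score with lowered wild-type GFP, culture density cut under 30%, mutant RFP and density less affected; inactive = any of these conditions unmet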
Cneo AK release: Cryptococcus neoformans cell lysis inducers, primary screen, AK release luminescence, single concentration | C. neoformans lysis, adenylate kinase release luminescence, 4 h; normalised: neutral wells 0, clomiphene wells 100 | lysis activity, % at 15 µM | hit rate 0.2% among 360,000;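 active = mean lysis activity across replicates of at least 80%, whatever share of replicates individually reach that level; inactive = mean lysis activity below 80%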
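Material – log-phase Cryptococcus neoformans yeast cells · Input – 5 × 10^6 yeast cells/mL · Medium – fresh YPD growth medium · Doses – single compound concentration per well · Timing – static 4 h at 37 °C with compound, 1 h detection · Detection – adenylate kinase release luminescence · Read-out – signal increase indicating cell lysis · Control set – Clomiphene as positive lysis control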
AID977621: growth inhibition of wild-type GFP E. coli, dose response, H69 mutant RFP, cherry-pick. shares compounds with Ecoli rRNA inh. E. coli wild-type GFP strain growth, fluorescence, 24 h. activity change, negative = inhibition at 50 µM. 1,900 tested, under 10 active. AID 977621, 2014;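 active = Wild-type ribosome reporter drop at least double the humanized mutant ribosome reporter drop, growth loss under a set limit; inconclusive = no clear call, values can overlap the other calls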;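 note: wild-type GFP and H69 mutant RFP strains grown together 50/50 in each well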
AID977628: E. coli growth inhibition, wild-type GFP versus h24 humanized RFP strain, dose response, h24 mutant RFP vs wild-type GFP, cherry-pick | E. coli WT GFP strain growth, fluorescence, 24 h | shares compounds with Ecoli rRNA inh | 1,900 tested, under 10 active | activity change, negative = inhibition at 50 µM;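 active = compound lowering the normal-ribosome reporter at least twice as much as the humanized-ribosome reporter, growth loss under a set limit; inconclusive = no clear call, values can overlap the other calls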;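 note: wild-type GFP and h24 humanized RFP strains co-cultured 1 to 1 per well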
* marks the source's active call; other numbers are inactive results; ? = inconclusive; . = not tested or not shown. Hits are enriched below; roughly 1.7% of the tested compounds scored in any of these assays.

SMILES | CaV13 FRET inh | F508del corr | Ecoli rRNA inh | Cneo AK release | AID977621 | AID977628
CO[C@@H]1CN(C)C(=O)c2ccc(NC(=O)C3CCCC3)cc2OC[C@H](C)N(CCC(F)(F)F)C[C@@H]1C | . | 1 | . | 0 | . | .
COc1ccc(NC(=O)N(C)C[C@@H]2Oc3c(NS(=O)(=O)c4ccccc4)cccc3C(=O)N([C@@H](C)CO)C[C@H]2C)cc1 | . | 1 | -1 | . | . | .
Cc1noc(C)c1NC(=O)Nc1ccc2c(c1)C(=O)N([C@H](C)CO)C[C@H](C)[C@H](CN(C)C(=O)Nc1ccc3c(c1)OCO3)OCCCC[C@@H](C)O2 | . | -1 | 5 | -3 | -7.1 | ?
O=C(CCNC(=O)c1ccccc1)Nc1ccc(Cl)c(S(=O)(=O)N2CCCCC2)c1 | -10 | 2 | -41* | 0 | -16 | .
COc1ccc(/C(O)=C2/C(=O)C(=O)N(Cc3cccnc3)C2c2ccncc2)cc1F (stereo not drawn) | 0 | . | . | 2 | . | .
C[C@@H]1CCCCO[C@H](CN(C)C)[C@H](C)CN([C@@H](C)CO)C(=O)c2cc(NC(=O)Nc3cccc4ccccc34)ccc2O1 | . | -1 | -36* | -4 | -3.2 | 0.029
C[C@H]1CCCCO[C@@H](CN(C)Cc2ccc(C(F)(F)F)cc2)[C@@H](C)CN([C@@H](C)CO)C(=O)c2cc(NC(=O)CCCN(C)C)ccc2O1 | . | -2 | 2 | 5 | . | .
Cc1ccc(Cl)cc1N1CCN(S(C)(=O)=O)CC1 | -8 | -2 | -35* | 1 | . | ?
Cc1ccc(Cn2cnc3ccccc32)cc1 | -7 | 1 | -25* | 6 | -13 | -0.7
COc1ccccc1-c1noc2ncnc(Nc3cccc(C)c3C)c12 | -9 | 3 | -16* | -2 | -16 | -15
CN(C)c1ccc2nc3ccc(=O)cc-3sc2c1 | -10 | 0 | -24 | -3 | . | .
Cc1nn(CC(=O)OCCOc2ccc(Br)cc2)c(C)c1[N+](=O)[O-] | -17 | -4 | -25* | . | -12 | ?
O=C(O)C[C@@H]1C[C@@H]2c3cc(NC(=O)C4CCOCC4)ccc3O[C@@H]2[C@@H](CO)O1 | . | . | 2 | . | . | .
COc1cc(OC)c(-c2nc3c[n+](CC(=O)c4ccccc4)ccc3n2C)cc1OC | -6 | . | . | 0 | . | .
Cc1noc(C)c1COc1cccc(C(=O)N2CCc3ccccc32)c1 | 5 | 0 | -41* | 1 | -7.5 | -11
Cc1nn(-c2cccc(Cl)c2)nc1C(=O)O | -2 | -2 | -16* | . | -10 | .
CSc1ccccc1NC(=O)c1ccccc1N(Cc1ccccc1)S(C)(=O)=O | -7 | 2 | -24* | 0 | -1.6 | .
CCN(CC)CCN(C(=O)c1ccc2c(c1)OCCO2)c1nc2cc(C)cc(C)c2s1 | -7 | -1 | -21* | 1 | . | .
COc1cccc(NC(=O)COc2cccc(-n3cnnn3)c2)c1 | -5 | 2 | 2 | . | . | .
COc1ccc(C(=O)NNC(=O)c2ccc(S(=O)(=O)N3CCCCC3)cc2)cc1 | . | 4 | 5 | . | . | .
Cc1cccc(NS(=O)(=O)c2cc3c(cc2C)NC(=O)CO3)c1 | -10 | -3 | -18* | 0 | -1 | -9.1
COc1cccc(NC(=O)C[C@@H]2CC[C@H]3[C@H](COc4ccc(NC(=O)C5CCOCC5)cc4C(=O)N3C)O2)c1 | . | 2 | -1 | . | . | .
O=C(NCc1ccco1)c1ccc(COc2cccc3ccccc23)cc1 | -21 | . | -24* | -2 | -16 | .
COc1ccccc1NC(=O)N1CCCCN2[C@H](C1)[C@@H](c1ccc(C#CC3CC3)cc1)[C@@H]2CO | . | -4 | . | . | . | .
Cc1ccc(Cc2c(-c3ccc(C#N)cc3)nc3ccc(Br)cn23)cc1 | -3 | 4 | -28* | 2 | 9 | 2.9
SMILES | CaV13 FRET inh | F508del corr | Ecoli rRNA inh | Cneo AK release | AID977621 | AID977628
O=C(NCc1ccc(Cl)cc1)c1csc(-c2cccnc2)n1 | -5 | -3 | -37* | . | ? | .
Cc1cccc(N2CCN(C(=O)c3ccc4nc[nH]c4c3)CC2)c1C | -4 | 0 | -17 | 5 | . | .
COc1ccc(N2C(=O)C3C(c4ccc(C(=O)O)cc4)NC(Cc4ccccc4)(C(=O)O)C3C2=O)c([N+](=O)[O-])c1 (stereo not drawn) | -5 | . | -19* | . | 3.8 | 3.9
O=c1c(O)c(-c2cccs2)oc2ccccc12 | -12 | . | . | 2 | . | .
CCn1c(-c2cc(-c3ccc(OC(C)C)cc3)nc3ccccc23)n[nH]c1=S | -9 | 2 | -28* | -15 | . | ?
COC(=O)C1(Cc2ccccc2)NC(c2ccc(F)cc2)C2C(=O)N(C)C(=O)C21 (stereo not drawn) | . | . | . | 0 | . | .
COc1ccc(S(=O)(=O)N[C@@H]2CC[C@@H](CC(=O)NCCc3ccncc3)O[C@H]2CO)cc1 | . | 1 | -1 | 5 | . | .
COc1cccc(Nc2nc(-c3sc(NC(=O)CC(C)C)nc3C)cs2)c1 | 11 | 4 | -2 | -10 | . | .
C(=C/c1nccc2c1[nH]c1ccccc12)/c1ccc2c(c1)OCO2 | -102 | 1 | -37* | -1 | 12 | -2.2
O=S1(=O)N[C@H](Cc2ccccc2)COc2cc(N3CCSCC3)ccc21 | -4 | 0 | -16* | . | -0.85 | -10
COc1ccccc1-c1ccc([C@H]2[C@@H](CO)N(C(=O)C3CCCC3)[C@H]2C#N)cc1 | . | -2 | -4 | . | . | .
CC(C)(C)[C@@H]1C=C(C(=O)N2CCCC2)O[C@H](OCc2ccc(CO)cc2)C1 | . | 0 | . | 1 | . | .
COC(=O)c1cc2ccccc2n1S(=O)(=O)c1ccccc1 | -4 | -1 | -32* | 9 | -1.5 | -10
COc1ccc(C(=O)/C=C/c2ccccc2)c(OC)c1 | . | -1 | 6 | -14 | . | .
COc1ccc2[nH]c3c(NCCCOC(C)C)ncnc3c2c1 | -10 | 1 | -6 | . | . | .
C[C@@H]1CCCCO[C@H](CN(C)S(=O)(=O)c2ccc(Cl)cc2)[C@H](C)CN([C@H](C)CO)C(=O)c2cc(NC(=O)CCC(F)(F)F)ccc2O1 | . | -3 | 0 | 3 | . | .
Cc1ccc(Cl)cc1N1CCN(C(=O)c2ccc3nc[nH]c3c2)CC1 | -3 | . | -45* | . | -17 | .
CC(=O)N1C[C@H]2[C@@H](c3ccccc31)[C@@H](CO)N2S(=O)(=O)c1ccccc1 | . | -6 | 2 | -6 | . | .
C[C@@H]1CCCCO[C@H](CN(C)C(=O)CCCN(C)C)[C@@H](C)CN([C@H](C)CO)C(=O)c2cc(NC(=O)Nc3cccc4ccccc34)ccc2O1 | . | 2 | -1 | -2 | ? | 8.2
COc1ccc(C2CC(c3cccs3)=Nc3ccccc3S2)cc1 (stereo not drawn) | -8 | 2 | -26* | -12 | -1.2 | ?
